Data as given in ChEMBL document CHEMBL1132236, “Synthesis and pharmacology of the baclofen homologues 5-amino-4-(4-chlorophenyl)pentanoic acid and the R- and S-enantiomers of 5-amino-3-(4-chlorophenyl)pentanoic acid” (J Med Chem, 1999).
Active and inactive are the calls of the source. No cut-off for these calls is given here.

Legend:
[1] = molecular target: GABA-A receptor; anion channel; experiment: Inhibition of [3H]muscimol binding to Gamma-aminobutyric acid A (GABA-A) receptor of rat brain membranes; assay type: cell membranes, Membrane
In short: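 Male Sprague-Dawley rat brain synaptic membranes, washed repeatedly, resuspended at 1 mg/mL in 50 mM Tris-HCl pH 7.4. Incubated with 10 nM [3H]muscimol for 1 h at 20 °C, competitor 10^-10 to 10^-3 M. Nonspecific binding defined with 1 mM GABA. GF/B filtration, liquid scintillation counting.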

Cavia porcellus [2] = species on record: Cavia porcellus; experiment: The compound was tested for inhibition of electrically evoked muscle contractions in isolated longitudinal guinea pig ileum muscle; assay type: functional
In short: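 Guinea pig ileum longitudinal muscle strips with myenteric plexus (Paton–Zar) held in Krebs-bicarbonate gassed 5% CO2/95% O2 at 37 °C. After 60 min equilibration, stimulated at 0.1 Hz, 5 ms, 100 V. Isometric contractions recorded, inhibition taken relative to maximal inhibition. EC50 fitted with Hill equation. 20–30 min recovery between curves. At least four preparations from two animals.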

GABA B receptor = GABA B receptor (Rattus norvegicus, UniProt O88871+Q9Z0U4); experiment: Displacement of [3H]GABA from Gamma-aminobutyric acid type B receptor; assay type: protein-complex assay
GABA B receptor, sequence (Q9Z0U4 whole entry): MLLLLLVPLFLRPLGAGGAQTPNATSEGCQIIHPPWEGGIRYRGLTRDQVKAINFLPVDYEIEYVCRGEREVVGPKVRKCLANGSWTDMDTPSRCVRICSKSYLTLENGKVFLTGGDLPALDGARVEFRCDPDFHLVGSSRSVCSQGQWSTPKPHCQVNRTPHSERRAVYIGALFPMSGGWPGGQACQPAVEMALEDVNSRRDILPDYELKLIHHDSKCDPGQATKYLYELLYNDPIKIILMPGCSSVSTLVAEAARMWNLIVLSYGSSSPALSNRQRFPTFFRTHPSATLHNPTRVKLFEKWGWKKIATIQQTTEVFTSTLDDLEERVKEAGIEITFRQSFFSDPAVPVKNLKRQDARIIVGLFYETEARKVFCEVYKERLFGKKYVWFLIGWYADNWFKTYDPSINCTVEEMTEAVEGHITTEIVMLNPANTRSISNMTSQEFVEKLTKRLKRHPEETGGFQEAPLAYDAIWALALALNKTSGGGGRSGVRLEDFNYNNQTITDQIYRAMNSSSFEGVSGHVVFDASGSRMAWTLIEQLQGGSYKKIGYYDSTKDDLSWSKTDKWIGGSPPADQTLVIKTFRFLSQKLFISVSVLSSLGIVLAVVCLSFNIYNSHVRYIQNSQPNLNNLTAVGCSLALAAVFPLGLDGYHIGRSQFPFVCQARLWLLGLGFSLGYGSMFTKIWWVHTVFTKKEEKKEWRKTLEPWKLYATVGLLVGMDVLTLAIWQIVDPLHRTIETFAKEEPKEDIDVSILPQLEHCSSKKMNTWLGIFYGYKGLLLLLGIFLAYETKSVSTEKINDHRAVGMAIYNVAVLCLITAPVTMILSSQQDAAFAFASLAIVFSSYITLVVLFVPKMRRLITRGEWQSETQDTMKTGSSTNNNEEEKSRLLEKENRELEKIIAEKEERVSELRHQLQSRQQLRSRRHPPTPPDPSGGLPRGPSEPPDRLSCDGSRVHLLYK
GABA B receptor, sequence (O88871 whole entry): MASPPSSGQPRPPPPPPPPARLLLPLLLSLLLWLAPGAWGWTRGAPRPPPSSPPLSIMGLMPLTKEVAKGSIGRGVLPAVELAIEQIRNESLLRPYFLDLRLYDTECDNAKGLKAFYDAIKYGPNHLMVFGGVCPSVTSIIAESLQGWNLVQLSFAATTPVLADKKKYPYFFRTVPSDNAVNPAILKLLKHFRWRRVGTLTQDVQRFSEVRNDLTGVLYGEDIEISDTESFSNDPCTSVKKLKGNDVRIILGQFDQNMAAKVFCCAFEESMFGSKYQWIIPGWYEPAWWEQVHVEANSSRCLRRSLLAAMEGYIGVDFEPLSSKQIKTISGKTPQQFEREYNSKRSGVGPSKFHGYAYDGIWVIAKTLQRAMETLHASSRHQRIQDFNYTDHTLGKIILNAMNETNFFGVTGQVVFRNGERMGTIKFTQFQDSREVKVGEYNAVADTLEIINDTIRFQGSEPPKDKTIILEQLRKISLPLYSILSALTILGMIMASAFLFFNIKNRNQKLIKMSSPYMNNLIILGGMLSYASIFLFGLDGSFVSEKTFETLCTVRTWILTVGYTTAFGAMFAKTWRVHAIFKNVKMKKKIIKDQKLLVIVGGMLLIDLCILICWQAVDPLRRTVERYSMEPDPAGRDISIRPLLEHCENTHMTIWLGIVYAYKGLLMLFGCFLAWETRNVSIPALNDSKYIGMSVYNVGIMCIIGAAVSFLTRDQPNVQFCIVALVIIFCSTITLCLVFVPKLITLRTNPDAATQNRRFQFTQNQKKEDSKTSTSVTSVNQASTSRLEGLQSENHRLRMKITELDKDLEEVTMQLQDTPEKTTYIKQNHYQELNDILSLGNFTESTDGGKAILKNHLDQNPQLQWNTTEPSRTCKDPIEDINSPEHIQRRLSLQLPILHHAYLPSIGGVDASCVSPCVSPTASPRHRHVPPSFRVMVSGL
In short: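 Rat brain synaptic membranes (male Sprague-Dawley), washed repeatedly in 5 mM Tris-HCl pH 7.1. 0.5 mg protein incubated with 50 nM [3H]GABA plus 20 µM isoguvacine in 50 mM Tris-HCl pH 7.4 with 2.5 mM CaCl2, 45 min at 24 °C. GF/B filtration, scintillation counting.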

Cavia porcellus [3] = species on record: Cavia porcellus; experiment: Sensitivity towards CGP-35348 in isolated longitudinal guinea pig ileum muscle; Sensitive; assay type: functional
Cavia porcellus [4] = species on record: Cavia porcellus; experiment: Sensitivity towards CGP-35348 in isolated longitudinal guinea pig ileum muscle; sensitive; assay type: functional

SMILES | IC50 [1] | EC50 (Cavia porcellus [2]) | IC50 (GABA B receptor) | Sensitivity (Cavia porcellus [3]) | Sensitivity (Cavia porcellus [4])
NC[C@@H](CC(=O)O)c1ccc(Cl)cc1 | > 100 µM | 3300 µM |  |  | 
NCC[C@H](CC(=O)O)c1ccc(Cl)cc1 | > 100 µM | 11 µM | 7.4 µM | inactive | 
NCC[C@@H](CC(=O)O)c1ccc(Cl)cc1 | > 100 µM | 310 µM | > 0.14 µM |  | inactive
NCC(CCC(=O)O)c1ccc(Cl)cc1 (stereo unspecified) | > 100 µM | > 3000 µM | > 0.14 µM |  | 
NC[C@H](CC(=O)O)c1ccc(Cl)cc1 [ARBACLOFEN] | > 100 µM | 11 µM |  | Active | 
